Square brackets hold non-standard residues; d marks the D form. Ends that are not written are not given here. * marks the point of attachment. MethylRed = CN(C)c1ccc(/N=N/c2ccccc2C(=O)*)cc1; Dnp = O=[N+]([O-])c1ccc(*)c([N+](=O)[O-])c1; AFC = O=c1cc(C(F)(F)F)c2ccc(N*)cc2o1; Mca = COc1ccc2c(CC(=O)*)cc(=O)oc2c1; Ahx = NCCCCCC(=O)O

Assay [1] has as its target T1, recombinant human caspase-7 (Homo sapiens, UniProt P55210).
T1 sequence (P55210 24-198 limits assumed): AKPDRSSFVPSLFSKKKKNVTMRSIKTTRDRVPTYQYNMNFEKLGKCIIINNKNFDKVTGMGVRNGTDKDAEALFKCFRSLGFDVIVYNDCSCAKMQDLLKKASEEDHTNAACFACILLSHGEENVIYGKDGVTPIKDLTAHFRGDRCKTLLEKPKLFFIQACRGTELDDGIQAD
T1 sequence (P55210 207-303 limits assumed): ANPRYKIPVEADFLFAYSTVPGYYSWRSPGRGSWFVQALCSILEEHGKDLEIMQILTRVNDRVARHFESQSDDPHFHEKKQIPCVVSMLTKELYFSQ
Put plainly: Kinetic assay. It counts as biochemical. The settings on record: caspase-7 15 nM; pH 7.5 caspase buffer; n = 3. The gist of the method: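 Human recombinant enzyme was incubated with internally quenched FRET substrates, FAM-Ahx-Asp-Glu-X2-Asp-X1′-(Ahx)-Lys(MR)-NH2. X2 was Val or Pro; X1′ was Gly, Ala, Ser or absent. The donor was 5(6)-carboxyfluorescein (Ex/Em 492/517 nm) and the quencher methyl red. Cleavage between Asp and X1′ relieves quenching. KM and kcat were determined for each substrate, and catalytic efficiency taken as kcat/KM.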

Assay [2] relates to caspase-3. Put plainly: Screen of time-dependent fluorescence activation with caspase-3. It counts as biochemical, human. Conditions: caspase-3 15 nM; for Activation with caspase-3 in preliminary screen (in words): substrate 2.5, 5 and 10 μM, 0-40 min, n = 3 (Fig. S1).
Assay [3] concerns the target T2, human recombinant caspase-7 (human) (UniProt P55210).
T2 sequence: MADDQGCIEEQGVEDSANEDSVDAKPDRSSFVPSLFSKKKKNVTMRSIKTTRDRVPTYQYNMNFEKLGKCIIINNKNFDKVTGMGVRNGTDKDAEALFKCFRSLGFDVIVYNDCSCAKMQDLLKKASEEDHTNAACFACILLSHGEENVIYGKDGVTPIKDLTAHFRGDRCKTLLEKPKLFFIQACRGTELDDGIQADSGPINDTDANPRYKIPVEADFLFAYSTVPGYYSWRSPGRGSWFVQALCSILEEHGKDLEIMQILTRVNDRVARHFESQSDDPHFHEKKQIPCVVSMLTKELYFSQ

Assay [4] addresses T3, human recombinant caspase-3 (human) (UniProt P42574).
T3 sequence: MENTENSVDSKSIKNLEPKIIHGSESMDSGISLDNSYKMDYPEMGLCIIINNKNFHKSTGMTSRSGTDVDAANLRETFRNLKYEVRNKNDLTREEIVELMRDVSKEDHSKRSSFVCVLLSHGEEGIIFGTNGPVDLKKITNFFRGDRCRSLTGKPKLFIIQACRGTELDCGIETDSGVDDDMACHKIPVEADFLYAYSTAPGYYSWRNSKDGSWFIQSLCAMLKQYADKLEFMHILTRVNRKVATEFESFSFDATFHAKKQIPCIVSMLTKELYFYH

For “Ac-Asp-Glu-Val-Asp-AFC [reference compound]”, the “Caspase-7 k cat/K M (catalytic efficiency)” value (“Caspase-7 k cat/K M” for short) in assay [1] was 1.1 μM^–1 min^–1.

Regarding “MCA-Asp-Glu-Val-Asp-Ala-Pro-Lys-DNP [reference compound]”, the “Caspase-7 k cat/K M” value in assay [1] is listed as 0.4 μM^–1 min^–1.

Take “Substrate 1: FRET substrate FAM-Ahx-Asp-Glu-X2-Asp-X1′-spacer-Lys(MR)-NH2; X2 Val, X1′ Gly, no spacer ({5(6)‑carboxyfluorescein-Ahx}-DEVDGK(MethylRed)-NH2)”: the “Caspase-7 k cat/K M” value in assay [1] is given as 8.6 μM^–1 min^–1.

On to “Substrate 2: FRET substrate of the template; X2 Pro, X1′ Ala, no spacer ({5(6)‑carboxyfluorescein-Ahx}-DEPDAK(MethylRed)-NH2)”, for which, in assay [2], the “Activation with caspase-3 in preliminary screen (in words)” value (from here on “Activation”) is “reduced activation”.

In the case of “Substrate 3: FRET substrate of the template; X2 Pro, X1′ Ser, no spacer ({5(6)‑carboxyfluorescein-Ahx}-DEPDSK(MethylRed)-NH2)”, in assay [2], the “Activation” value is recorded as “reduced activation”.

For “Substrate 4: FRET substrate of the template; X2 Val, no X1′, spacer Ahx ({5(6)‑carboxyfluorescein-Ahx}-DEVD[Ahx]K(MethylRed)-NH2)”, the “Caspase-7 k cat/K M” value in assay [1] is on record as 3.4 μM^–1 min^–1.

In the case of “Substrate 5: FRET substrate of the template; X2 Pro, no X1′, spacer Ahx ({5(6)‑carboxyfluorescein-Ahx}-DEPD[Ahx]K(MethylRed)-NH2)”, the “Caspase-7 k cat/K M” value in assay [1] is reported as 3.5 μM^–1 min^–1.

With “Substrate 6: FRET substrate of the template; X2 Pro, X1′ Gly, spacer Ahx ({5(6)‑carboxyfluorescein-Ahx}-DEPDG[Ahx]K(MethylRed)-NH2)”, the “Caspase-7 k cat/K M” value in assay [1] is listed as 8.4 μM^–1 min^–1.

Take “Substrate 7: FRET substrate of the template; X2 Val, X1′ Gly, spacer Ahx ({5(6)‑carboxyfluorescein-Ahx}-DEVDG[Ahx]K(MethylRed)-NH2)”: the “Caspase-7 k cat/K M” value in assay [1] came out at 3.9 μM^–1 min^–1.

Take “Substrate 8: FRET substrate of the template; X2 Pro, X1′ Ala, spacer Ahx ({5(6)‑carboxyfluorescein-Ahx}-DEPDA[Ahx]K(MethylRed)-NH2)”: in assay [1], the “Caspase-7 k cat/K M” value is listed as 0.14 μM^–1 min^–1. The “Activation” value in assay [2] is “activity was restored”.

Turning to “Substrate 9: FRET substrate of the template; X2 Val, X1′ Ala, spacer Ahx ({5(6)‑carboxyfluorescein-Ahx}-DEVDA[Ahx]K(MethylRed)-NH2)”, the “Caspase-7 k cat/K M” value in assay [1] is 3.2 μM^–1 min^–1. Besides, the “Fold higher increase in fluorescence than Ac-Asp-Glu-Val-Asp-AFC (AFC)” value in assay [2] (all substrates at 20 μM, n = 3 (Fig. S2)) amounted to 3 fold.

Take “Substrate 10: FRET substrate of the template; X2 Pro, X1′ Ser, spacer Ahx ({5(6)‑carboxyfluorescein-Ahx}-DEPDS[Ahx]K(MethylRed)-NH2)”: in assay [1], the “Caspase-7 k cat/K M” value came to 0.5 μM^–1 min^–1. The “Activation” value in assay [2] is recorded as “activity was restored”.

For “Substrate 11: FRET substrate of the template; X2 Val, X1′ Ser, spacer Ahx ({5(6)‑carboxyfluorescein-Ahx}-DEVDS[Ahx]K(MethylRed)-NH2)”, in assay [1], the “Caspase-7 k cat/K M” value was 2.4 μM^–1 min^–1.

In the case of Ac-DEVD-{AFC} [Ac-Asp-Glu-Val-Asp-AFC], the K M (μM) of cleavage of the fluorogenic substrate by caspase-7 in assay [3] turned out to be 10.8 µM. Further, the K M (μM) of cleavage of the fluorogenic substrate by caspase-3 in assay [4] was found to be 9.8 µM.

For Mca-DEVDAPK(Dnp) [MCA-Asp-Glu-Val-Asp-Ala-Pro-Lys-DNP], the K M (μM) of cleavage of the fluorogenic substrate by caspase-7 in assay [3] was found to be 15.1 µM. Moreover, in assay [4], the K M (μM) of cleavage of the fluorogenic substrate by caspase-3 came out at 13.5 µM.

These data come from publication PMC4763880 (Molecular Biosystems, 2016).
